Compound activity from PubChem BioAssay.
FLuc inhib CS = counter-screen for luciferase assay inhibitors: firefly luciferase inhibition; AID 1006; inhibition, % at 10 µM; ATPLite firefly luciferase biochemical luminescence, 10 min; P08659; actives 1.5% (n = 200,000);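 active = inhibition above about 50% when tested at 10 µM, limit read from the data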
Target sequence (P08659 whole entry, looked up): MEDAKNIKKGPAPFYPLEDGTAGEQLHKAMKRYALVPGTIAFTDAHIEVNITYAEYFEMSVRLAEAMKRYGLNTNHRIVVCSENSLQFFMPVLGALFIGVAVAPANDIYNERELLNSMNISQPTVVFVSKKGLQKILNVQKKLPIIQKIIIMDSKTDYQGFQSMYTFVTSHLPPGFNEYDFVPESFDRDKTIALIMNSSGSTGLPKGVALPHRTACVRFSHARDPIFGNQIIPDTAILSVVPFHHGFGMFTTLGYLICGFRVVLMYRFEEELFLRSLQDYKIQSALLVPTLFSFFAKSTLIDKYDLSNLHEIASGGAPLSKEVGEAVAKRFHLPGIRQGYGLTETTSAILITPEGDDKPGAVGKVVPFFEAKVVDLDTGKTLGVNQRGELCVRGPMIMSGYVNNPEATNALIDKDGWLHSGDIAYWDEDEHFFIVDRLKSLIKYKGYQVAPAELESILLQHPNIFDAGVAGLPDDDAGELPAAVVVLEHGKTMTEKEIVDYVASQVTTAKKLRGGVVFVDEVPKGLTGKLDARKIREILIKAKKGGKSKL
PPC-1+TRAIL kill = compounds killing PPC-1 cancer cells with TRAIL present (potentiator screen, no TRAIL-free arm). PPC-1 cells + TRAIL, ATPLite viability luminescence. AID 1443. actives 0.41% (n = 220,000). cell killing (% activity), % at 4 µM or 5 µM;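 active = cell killing above 50% in the first pass at 4 µM, then a duplicate retest at 5 µM averaging 50% or more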
C8 TRAIL sens = caspase-8 TRAIL sensitization. NB7+C8 cells + TRAIL, ATPlite viability luminescence. inhibition (viability loss, TRAIL sensitization), % at 10 µM. actives 1% (n = 360,000);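 active = compounds causing at least 50% loss of cell viability in the single-dose screen, relative to plate controls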
FLuc stim CS = firefly luciferase counter-screen for stimulation assays; ATPlite luciferase biochemical, luminescence, 10 min; 0 = ATP-free wells, 1 = DMSO control; activation factor at 10 µM; 200,000 tested, under 10 active; AID 1027;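 active = luciferase activation factor, scaled between plate controls, of at least 2 with compound at 10 µM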
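Assay system – cell-free luciferase reagent · Medium – PBS-based ATP solution · Dosing – test compounds dosed from 2 mM stocks in 100% DMSO · Timing – 10 min, room temperature · Technique – light output (luminescence) · Measure – luminescence gain marking luciferase activators · Controls – No-ATP low control, compound-free enzyme-plus-ATP high control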
Each line names hits and unclear results; the compound was inactive in the other large screens. A selection: hits, their analogues and other compounds. The true share with any hit is near 1.5%.

O=C(CCC1CCCN(C(=O)c2cc3ccccc3o2)C1)NCc1ccc(F)c(F)c1 (configuration not stated)	none (no result: FLuc inhib CS, PPC-1+TRAIL kill, FLuc stim CS)
O=C(Nc1sc2c(c1C(=O)O)CCCCC2)c1ccco1	FLuc inhib CS 74
CC(=Nc1ccc(C)cc1)c1sc2ccccc2c1O	FLuc inhib CS 85.2, C8 TRAIL sens 62.4
COc1ccccc1NC(CC(=O)c1ccccc1)C(=O)OCC(=O)c1ccc(C)cc1 (configuration not stated)	C8 TRAIL sens 65.0
CN(C)c1ccc(C(=O)OCc2ccccc2)cc1	none
CCN(CC)CCN1C(=O)/C(=C\c2ccc(Cl)c([N+](=O)[O-])c2)SC1=Nc1ccc(OC)cc1	C8 TRAIL sens 88.7 (no result: FLuc inhib CS, PPC-1+TRAIL kill, FLuc stim CS)
O=C(N/N=C/c1ccc[nH]1)c1ccc2c(c1)OCO2	FLuc inhib CS 73
O=C1CN(C(=O)Cn2ncc(Cl)c(Cl)c2=O)c2ccccc2N1	C8 TRAIL sens 94
CCN(CC)S(=O)(=O)c1cccc(NC(=O)c2ccc(C#N)cc2)c1	none
O=C(N/N=C/c1ccc(Cl)cc1)C(=O)N1CCCCCC1	none (no result: PPC-1+TRAIL kill)
CC(=O)NC(Cc1ccccc1)C(=O)OCC(=O)c1ccc(Br)cc1 (configuration not stated)	none
O=C(N=c1nc2ccccn2s1)c1ccccc1	FLuc inhib CS 95, PPC-1+TRAIL kill 84, C8 TRAIL sens 84
COC(=O)COc1ccc2c(=O)c(-c3ccccc3)coc2c1	none (no result: FLuc inhib CS, FLuc stim CS)
CC1Oc2ccccc2C=C1/C=N/NC(=O)c1ccccc1 (configuration not stated)	none
O=C1C(=O)N(CCCn2ccnc2)C(c2ccc([N+](=O)[O-])cc2)/C1=C(\O)c1ccc2c(c1)OCCO2 (configuration not stated)	none (no result: FLuc inhib CS, PPC-1+TRAIL kill, FLuc stim CS)
O=C(OCn1ncc(Cl)c(Cl)c1=O)c1ccccc1Cl	C8 TRAIL sens 87
O=c1nc(SCc2c(F)cccc2Cl)nc(-c2ccccc2)[nH]1	none (no result: FLuc inhib CS, C8 TRAIL sens, FLuc stim CS)
O=C(Cn1cnc2c(OCc3ccccc3)ncnc21)NCCCc1ccccc1	none (no result: FLuc inhib CS, PPC-1+TRAIL kill, FLuc stim CS)
COc1cccc(N/C=C/C(=O)c2ccc(Br)cc2)c1	none (no result: FLuc inhib CS, PPC-1+TRAIL kill, FLuc stim CS)
C=CCNC(=S)N(CC)c1cccc2ccccc12	none
CCN(C[C@H]1N[C@@](C)(C(=O)OC)[C@H]2C(=O)N(Cc3ccccc3)C(=O)[C@@H]12)S(=O)(=O)c1ccccc1	none (no result: FLuc inhib CS, PPC-1+TRAIL kill, FLuc stim CS)
O=C(CSc1nnc(NC(=O)c2ccco2)s1)Nc1ccc2c(c1)OCCO2	FLuc inhib CS 54.6
O=C(Nn1c(-c2ccc(F)cc2)nc2ccccc2c1=O)C1CCCCC1	none
Cc1ccc(NC(=O)Cn2ncc(Cl)c(Cl)c2=O)cc1S(=O)(=O)N1CCCCC1	C8 TRAIL sens 79 (no result: FLuc inhib CS, PPC-1+TRAIL kill, FLuc stim CS)
Cc1cc(C(=O)COC(=O)c2ccncc2)c(C)n1Cc1ccco1	FLuc inhib CS 79.1
Cc1ccc(-c2nc(-c3cccnc3)no2)cc1	FLuc inhib CS 66
Cc1ccsc1/C=N\NC(=O)c1ccc2c(c1)OCO2	FLuc inhib CS 77
O=c1c2ccccc2nc(SCc2nc3ccccc3s2)n1CCCO	none
C=C(CN(C)C)C(=O)c1cc(C)ccc1C	none (no result: FLuc inhib CS, PPC-1+TRAIL kill, FLuc stim CS)
O/C(=C\Sc1nnc(Cc2ccccc2)o1)c1ccc(F)cc1	none
O=C1C=CC(=O)C(CNc2ccc(C(=O)OCc3ccccc3)cc2)=C1	C8 TRAIL sens 91 (no result: FLuc inhib CS, PPC-1+TRAIL kill, FLuc stim CS)
Cc1cc(C(=O)CSc2ncccn2)c(C)n1-c1cccc(F)c1	FLuc inhib CS 53.8
COc1cc(/C=C/c2ccc3c([N+](=O)[O-])cccc3n2)ccc1OCC(=O)O	none (no result: FLuc inhib CS, FLuc stim CS)
COC(=O)c1nn(-c2ccc3c(c2)CCN3C(C)=O)cc1O	FLuc inhib CS 94.2, PPC-1+TRAIL kill 76.2, C8 TRAIL sens 80.9
Cc1cccc(NC(=O)C2CCN(c3nccc(C)n3)CC2)c1	none
O=C(NN=Cc1ccc2c(c1)OCO2)c1ccccc1	none (no result: FLuc inhib CS, PPC-1+TRAIL kill, FLuc stim CS)
CCc1ccc([C@H]2[C@@H]3C(=O)C[C@@H]4C(=O)N(c5ccccc5)C(=O)[C@@H]4[C@@H]3CN2S(=O)(=O)c2ccc(C)cc2)cc1	C8 TRAIL sens 86.4 (no result: FLuc inhib CS, PPC-1+TRAIL kill, FLuc stim CS)
COc1ccc(NS(=O)(=O)c2cc(C(=O)N(C)CCc3ccccn3)ccc2Cl)cc1	none (no result: FLuc inhib CS, PPC-1+TRAIL kill, FLuc stim CS)
Cc1ccnc(NC(=O)c2cc3ccccc3o2)c1	C8 TRAIL sens 86.2 (no result: FLuc inhib CS, PPC-1+TRAIL kill, FLuc stim CS)
CCN(CC)S(=O)(=O)c1cccc(NC(=O)Nc2cccc(C(F)(F)F)c2)c1	C8 TRAIL sens 65.3
Cc1cc(C)n(CCOc2ccc(Br)cc2)n1	none (no result: FLuc inhib CS, PPC-1+TRAIL kill, FLuc stim CS)
c1csc(-c2ccc(N3CCOCC3)nn2)c1	C8 TRAIL sens 60.4 (no result: FLuc inhib CS, PPC-1+TRAIL kill, FLuc stim CS)
CC(=O)Oc1ccc2c(=O)c(-c3nc4ccccc4s3)coc2c1	FLuc inhib CS 80, C8 TRAIL sens 69
CCC(C)C(NC(N)=O)C(=O)Nc1ccc(OCc2ccccc2)cc1 (configuration not stated)	none (no result: FLuc inhib CS, FLuc stim CS)
Cc1csc(C(C#N)C(=O)c2cc3ccccc3o2)n1 (configuration not stated)	FLuc inhib CS 87.8, C8 TRAIL sens 59.4
COc1ccc(-c2ccc(-c3cc(=O)oc4c(C(C)C)ccc(C)c34)cc2)cc1	none (no result: FLuc inhib CS, PPC-1+TRAIL kill, FLuc stim CS)
O=C(NC1CCCCC1)c1n[nH]c2c1CCCCC2	C8 TRAIL sens 78 (no result: FLuc inhib CS, PPC-1+TRAIL kill, FLuc stim CS)
